Tests used:
Format in all cases: functional
[1] = system: NCI-H23; test: Growth inhibition of human NCI-H23 cells after 48 hrs by sulforhodamine B assay; conditions: NCI-H23, 48 h; for TGI: read-out: pTGI (converted)
Method in brief: (§1)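 NCI 60-human-tumor-cell-line panel, with compounds tested over a 5-log dose range. Values are taken from dose-response curves as log10 molar concentrations: GI50 is 50% net growth inhibition, TGI is total growth inhibition, and LC50 is 50% net cell death.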

[2] = system: SW-620; test: Growth inhibition of human SW620 cells after 48 hrs by sulforhodamine B assay; conditions: SW-620, 48 h; for CC50: read-out: pLC50 (the source's name) (converted); for TGI: read-out: pTGI (converted)
Method in brief: (§2)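 Run in the NCI 60-human-tumour-cell-line panel, tested over a 5-log dose range. Dose–response curves gave three values per cell line, each as a log10 molar concentration: GI50 (50% inhibition of net cell growth), TGI (total inhibition of net growth) and LC50 (50% net cell death). The mean graph midpoint is the arithmetic mean over all lines, with insensitive lines entered at the highest concentration tested.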

[3] = system: A498; test: Growth inhibition of human A498 cells after 48 hrs by sulforhodamine B assay; conditions: A498, 48 h; for CC50: read-out: pLC50 (the source's name) (converted); for TGI: read-out: pTGI (converted); method in brief: as §1
[4] = system: HL-60(TB); test: Growth inhibition of human HL-60(TB) cells after 48 hrs by sulforhodamine B assay; conditions: HL-60, 48 h; for TGI: read-out: pTGI (converted)
Method in brief: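 Tested only on compounds active in a three-line prescreen, in the NCI 60-human-tumour-cell-line panel over a 5-log dose range. Values come from dose–response curves as log10 molar GI50, the concentration inhibiting 50% net cell growth. Log10 TGI (total growth inhibition) and log10 LC50 (50% net cell death) were derived too. Mean graph midpoints include insensitive lines at the highest concentration tested.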

[5] = system: SF-539; test: Growth inhibition of human SF539 cells after 48 hrs by sulforhodamine B assay; conditions: SF-539, 48 h; for TGI: read-out: pTGI (converted); method in brief: as §1
[6] = system: NCI/ADR-RES; test: Growth inhibition of human NCI/ADR-RES cells after 48 hrs by sulforhodamine B assay; conditions: for CC50: read-out: pLC50 (the source's name) (converted); for TGI: read-out: pTGI (converted); method in brief: as §1
[7] = system: K562; test: Growth inhibition of human K562 cells after 48 hrs by sulforhodamine B assay; conditions: K562, 48 h; for TGI: read-out: pTGI (converted); method in brief: as §1
[8] = system: SR; test: Growth inhibition of human SR cells after 48 hrs by sulforhodamine B assay; method in brief: as §2
[9] = system: ACHN; test: Growth inhibition of human ACHN cells after 48 hrs by sulforhodamine B assay; conditions: for CC50: read-out: pLC50 (the source's name) (converted); for TGI: read-out: pTGI (converted)
[10] = system: M14; test: Growth inhibition of human M14 cells after 48 hrs by sulforhodamine B assay; conditions: M14, 48 h; for CC50: read-out: pLC50 (the source's name) (converted); for TGI: read-out: pTGI (converted); method in brief: as §1
[11] = system: SK-MEL-28; test: Growth inhibition of human SK-MEL-28 cells after 48 hrs by sulforhodamine B assay; conditions: SK-MEL-28, 48 h; for CC50: read-out: pLC50 (the source's name) (converted); for TGI: read-out: pTGI (converted); method in brief: as §1
[12] = system: SN12C; test: Growth inhibition of human SN12C cells after 48 hrs by sulforhodamine B assay; conditions: for CC50: read-out: pLC50 (the source's name) (converted); for TGI: read-out: pTGI (converted); method in brief: as §2
[13] = system: HCT-15; test: Growth inhibition of human HCT15 cells after 48 hrs by sulforhodamine B assay; conditions: HCT-15, 48 h; method in brief: as §1
[14] = system: UACC-62; test: Growth inhibition of human UACC62 cells after 48 hrs by sulforhodamine B assay; conditions: UACC-62, 48 h; for CC50: read-out: pLC50 (the source's name) (converted); for TGI: read-out: pTGI (converted); method in brief: as §2
[15] = system: EKVX; test: Growth inhibition of human EKVX cells after 48 hrs by sulforhodamine B assay; conditions: for TGI: read-out: pTGI (converted); method in brief: as §1
[16] = system: HCT-116; test: Growth inhibition of human HCT116 cells after 48 hrs by sulforhodamine B assay; conditions: HCT-116, 48 h; for TGI: read-out: pTGI (converted); method in brief: as §1
[17] = system: RXF 393; test: Growth inhibition of human RXF393 cells after 48 hrs by sulforhodamine B assay; conditions: RXF 393, 48 h; for CC50: read-out: pLC50 (the source's name) (converted); for TGI: read-out: pTGI (converted); method in brief: as §1
[18] = system: DU-145; test: Growth inhibition of human DU145 cells after 48 hrs by sulforhodamine B assay; conditions: DU-145, 48 h; for CC50: read-out: pLC50 (the source's name) (converted); for TGI: read-out: pTGI (converted); method in brief: as §1
[19] = system: LOX IMVI; test: Growth inhibition of human LOXIMVI cells after 48 hrs by sulforhodamine B assay; conditions: for TGI: read-out: pTGI (converted); method in brief: as §1
[20] = system: NCI-H226; test: Growth inhibition of human NCI-H226 cells after 48 hrs by sulforhodamine B assay; conditions: NCI-H226, 48 h; method in brief: as §1
[21] = system: T47D; test: Growth inhibition of human T47D cells after 48 hrs by sulforhodamine B assay; conditions: for CC50: read-out: pLC50 (the source's name) (converted); for TGI: read-out: pTGI (converted); method in brief: as §2
[22] = system: CCRF-CEM; test: Growth inhibition of human CCRF-CEM cells after 48 hrs by sulforhodamine B assay; conditions: for TGI: read-out: pTGI (converted); method in brief: as §1
[23] = system: Malme-3M; test: Growth inhibition of human MALME-3M cells after 48 hrs by sulforhodamine B assay; conditions: for CC50: read-out: pLC50 (the source's name) (converted); for TGI: read-out: pTGI (converted); method in brief: as §1
[24] = system: SK-MEL-2; test: Growth inhibition of human SK-MEL-2 cells after 48 hrs by sulforhodamine B assay; conditions: SK-MEL-2, 48 h; for CC50: read-out: pLC50 (the source's name) (converted); for TGI: read-out: pTGI (converted); method in brief: as §1
[25] = system: A549; test: Growth inhibition of human A549 cells after 48 hrs by sulforhodamine B assay; conditions: A549, 48 h; for TGI: read-out: pTGI (converted); method in brief: as §1
[26] = Growth inhibition of human […] cells after 48 hrs by sulforhodamine B assay; conditions: for TGI: read-out: pTGI (converted); method in brief: as §1
[27] = system: HOP-92; test: Growth inhibition of human HOP92 cells after 48 hrs by sulforhodamine B assay; conditions: HOP-92, 48 h; method in brief: as §1
[28] = system: HT-29; test: Growth inhibition of human HT-29 cells after 48 hrs by sulforhodamine B assay; conditions: HT-29, 48 h; method in brief: as §1
[29] = system: BT-549; test: Growth inhibition of human BT549 cells after 48 hrs by sulforhodamine B assay; conditions: BT-549, 48 h; method in brief: as §1

## Nc1cc(N)c2nc(-c3ccccc3)c(Oc3ccc(Cl)c(Cl)c3)nc2c1
[1]
  GI50: 15.5 µM
  LC50 (50% net cell kill concentration): > 100 µM
  TGI: 39.8 µM
[2]
  GI50: 9.77 µM
  CC50: 91.2 µM
  TGI: 30.2 µM
[3]
  GI50: 91.2 µM
  CC50: > 100 µM
  TGI: > 100 µM
[4]
  GI50: 5.13 µM
  LC50: > 100 µM
  TGI: > 100 µM
[5]
  GI50: 13.5 µM
  LC50: 64.6 µM
  TGI: 29.5 µM
[6]
  GI50: 11.7 µM
  CC50: > 100 µM
  TGI: 36.3 µM
[7]
  GI50: 3.55 µM
  LC50: > 100 µM
  TGI: > 100 µM
[8]
  LC50 (concentration giving 50% net cell death): > 100 µM
[9]
  GI50: 9.33 µM
  CC50: > 100 µM
  TGI: 47.9 µM
[10]
  GI50: 14.1 µM
  CC50: > 100 µM
  TGI: 70.8 µM
[11]
  GI50: 21.4 µM
  CC50: > 100 µM
  TGI: 64.6 µM
[12]
  GI50: 11.5 µM
  CC50: > 100 µM
  TGI: > 100 µM
[13]
  GI50: 20 µM
  LC50: > 100 µM
[13]; read-out: pTGI (converted)
  TGI: > 100 µM
[14]
  GI50: 16.2 µM
  CC50: > 100 µM
  TGI: 47.9 µM
[15]
  GI50: 2.14 µM
  LC50 (50% net cell kill): 41.7 µM
  TGI: 8.32 µM
[16]
  GI50: 15.8 µM
  LC50 (concentration causing 50% net cell death): > 100 µM
  TGI: 47.9 µM
[17]
  GI50: 6.03 µM
  CC50: > 100 µM
  TGI: 58.9 µM
[18]
  GI50: 29.5 µM
  CC50: > 100 µM
  TGI: > 100 µM
[19]
  GI50: 16.2 µM
  LC50: 72.4 µM
  TGI: 33.9 µM
[20]
  GI50: 15.1 µM
  LC50: > 100 µM
[20]; read-out: pTGI (converted)
  TGI: 49 µM
[21]
  GI50: 24.5 µM
  CC50: > 100 µM
  TGI: 79.4 µM
[22]
  GI50: 2.95 µM
  LC50: > 100 µM
  TGI: > 100 µM
[23]
  GI50: 15.8 µM
  CC50: 89.1 µM
  TGI: 37.2 µM
[24]
  GI50: 5.62 µM
  CC50: 89.1 µM
  TGI: 23.4 µM
[25]
  GI50: 18.2 µM
  LC50: > 100 µM
  TGI: 43.7 µM
[26]
  GI50: 3.47 µM
  LC50: > 100 µM
  TGI: > 100 µM

## COc1cc(CNc2nc3cc(N)cc(N)c3nc2-c2ccccc2)cc(OC)c1
[27]
  GI50: 1.15 µM
  LC50 (50% net cell death): 9.55 µM
[27]; read-out: pTGI (converted)
  TGI: 3.31 µM
[1]
  GI50: 16.2 µM
  LC50 (50% net cell kill concentration): > 100 µM
  TGI: > 100 µM
[2]
  GI50: 4.47 µM
  CC50: > 100 µM
  TGI: > 100 µM
[3]
  GI50: 91.2 µM
  CC50: > 100 µM
  TGI: > 100 µM
[4]
  GI50: 3.8 µM
  LC50: > 100 µM
  TGI: > 100 µM
[5]
  GI50: 5.25 µM
  LC50: 77.6 µM
  TGI: 21.4 µM
[6]
  GI50: 5.5 µM
  CC50: > 100 µM
  TGI: 33.1 µM
[7]
  GI50: 3.63 µM
  LC50: > 100 µM
  TGI: 9.33 µM
[8]
  GI50: 3.8 µM
  LC50 (concentration giving 50% net cell death): > 100 µM
[8]; read-out: pTGI (converted)
  TGI: > 100 µM
[9]
  GI50: 9.33 µM
  CC50: > 100 µM
  TGI: 47.9 µM
[10]
  GI50: 10 µM
  CC50: > 100 µM
  TGI: 49 µM
[11]
  GI50: 1.78 µM
  CC50: > 100 µM
  TGI: 8.71 µM
[12]
  GI50: 11.5 µM
  CC50: > 100 µM
  TGI: > 100 µM
[28]
  GI50: 8.13 µM
  LC50: > 100 µM
[28]; read-out: pTGI (converted)
  TGI: 44.7 µM
[13]
  GI50: 19.5 µM
[14]
  GI50: 5.37 µM
  CC50: > 100 µM
  TGI: 30.9 µM
[15]
  GI50: 2.82 µM
  LC50 (50% net cell kill): > 100 µM
  TGI: 8.91 µM
[16]
  GI50: 3.09 µM
  LC50 (concentration causing 50% net cell death): 72.4 µM
  TGI: 11.2 µM
[17]
  GI50: 6.03 µM
  CC50: > 100 µM
  TGI: 58.9 µM
[29]
  GI50: 9.77 µM
[29]; read-out: pLC50 (the source's name) (converted)
  CC50: > 100 µM
[29]; read-out: pTGI (converted)
  TGI: > 100 µM
[18]
  GI50: 29.5 µM
  CC50: > 100 µM
  TGI: > 100 µM
[19]
  GI50: 4.47 µM
  LC50: > 100 µM
  TGI: 81.3 µM
[21]
  GI50: 1.66 µM
  CC50: > 100 µM
  TGI: 4.57 µM
[22]
  GI50: 1.74 µM
  LC50: > 100 µM
  TGI: 5.62 µM
[23]
  GI50: 4.9 µM
  CC50: > 100 µM
  TGI: 33.9 µM
[24]
  GI50: 7.76 µM
  CC50: > 100 µM
  TGI: 40.7 µM
[25]
  GI50: 33.1 µM
  LC50: > 100 µM
  TGI: > 100 µM
[26]
  GI50: 2.19 µM
  LC50: > 100 µM
  TGI: 6.17 µM
